Experiments:
Format in all cases: functional
Jurkat [1] = assay: Cytotoxicity against human Jurkat cells assessed as cell viability at 2 uM after 24 hrs by MTT assay relative to control; details: read-out: Activity
Outline: (§1)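 Suspension lines grown in α-MEM plus 10% FBS and penicillin-streptomycin, 37 °C, 5% CO2. Seeded at 30,000 cells/well in phenol-red-free α-MEM and rested 15 h. Exposed to 10 µM, or 2 µM in the lower-dose repeat, at 1% DMSO final for 24 h. 5 mg/ml MTT added directly for 3 h at 37 °C. Plates spun, formazan dissolved in DMSO, OD read at 550 nm. Viability relative to vehicle.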

A549 = assay: Cytotoxicity against human A549 cells assessed as cell viability at 10 uM after 24 hrs by MTT assay relative to control; details: A549, 24 h, read-out: Activity
Outline: (§2)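 Adherent lines in DMEM plus 10% FBS and penicillin-streptomycin, 37 °C, 5% CO2, lifted with Accutase. Seeded at 500–10,000 cells/well and rested 15 h. Compounds from 10 mM DMSO stocks dosed at 10 µM final, 1% DMSO final, n = 5, for 24 h. Medium then swapped for 1 mg/ml MTT in phenol-red-free medium for 3 h at 37 °C. Formazan dissolved in DMSO, OD read at 550 nm. Viability normalised to 1% DMSO vehicle control.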

SK-N-MC [2] = assay: Cytotoxicity against human SK-N-MC cells assessed as cell viability at 10 uM after 24 hrs by MTT assay relative to control; details: read-out: Activity; outline: as §2
PC-3 [3] = assay: Cytotoxicity against human PC3 cells assessed as cell viability at 10 uM after 24 hrs by MTT assay relative to control; details: PC-3, 24 h, read-out: Activity; outline: as §2
Jurkat [4] = assay: Cytotoxicity against human Jurkat cells assessed as cell viability at 10 uM after 24 hrs by MTT assay relative to control; details: read-out: Activity; outline: as §1
MDA-MB-231 [5] = assay: Cytotoxicity against human MDA-MB-231 cells assessed as cell viability at 10 uM after 24 hrs by MTT assay relative to control; details: MDA-MB-231, 24 h, read-out: Activity; outline: as §2
JeKo-1 [6] = assay: Cytotoxicity against human JeKo1 cells assessed as cell viability at 10 uM after 24 hrs by MTT assay relative to control; details: JeKo-1, 24 h, read-out: Activity; outline: as §1
SJSA-1 [7] = assay: Cytotoxicity against human SJSA1 cells assessed as cell viability at 10 uM after 24 hrs by MTT assay relative to control; details: SJSA-1, 24 h, read-out: Activity; outline: as §2
HeLa [8] = assay: Cytotoxicity against human HeLa cells assessed as cell viability at 10 uM after 24 hrs by MTT assay relative to control; details: read-out: Activity; outline: as §2
JeKo-1 [9] = assay: Cytotoxicity against human JeKo1 cells assessed as cell viability at 2 uM after 24 hrs by MTT assay relative to control; details: JeKo-1, 24 h, read-out: Activity; outline: as §1
HCT-116 [10] = assay: Cytotoxicity against human HCT116 cells assessed as cell viability at 10 uM after 24 hrs by MTT assay relative to control; details: HCT-116, 24 h, read-out: Activity; outline: as §2
SK-MEL-2 = assay: Cytotoxicity against human SK-MEL-2 cells assessed as cell viability at 10 uM after 24 hrs by MTT assay relative to control; details: SK-MEL-2, 24 h, read-out: Activity; outline: as §2
HCT-116 [11] = assay: Cytotoxicity against human HCT116 cells assessed as cell viability after 24 hrs by MTT assay; details: HCT-116, 24 h, read-out: LC50 (the source's name)
Outline: (§3)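 Adherent cells grown in DMEM with 10% FBS and penicillin-streptomycin, dissociated with Accutase, seeded at 500–10,000 cells/well and held 15 h before treatment. Compounds diluted from 10 mM DMSO stocks, final 1% DMSO, for 24 h at 37 °C, 5% CO2. Medium replaced with 1 mg/ml MTT for 3 h, formazan dissolved in DMSO, OD 550 nm. LC50 from dose-response curves normalized to 1% DMSO vehicle.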

MDA-MB-231 [12] = assay: Cytotoxicity against human MDA-MB-231 cells assessed as cell viability after 24 hrs by MTT assay; details: MDA-MB-231, 24 h, read-out: LC50 (the source's name); outline: as §3
JeKo-1 [13] = assay: Cytotoxicity against human JeKo1 cells assessed as cell viability after 24 hrs by MTT assay; details: JeKo-1, 24 h, read-out: LC50 (the source's name)
Outline: (§4)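 Suspension cells grown in α-MEM with 10% FBS and penicillin-streptomycin, seeded at 30,000 cells/well in phenol red-free medium and held 15 h before treatment. Compounds diluted from 10 mM DMSO stocks, final 1% DMSO, for 24 h. MTT (5 mg/ml stock) added directly for 3 h at 37 °C, then centrifugation, DMSO solubilization, OD 550 nm. LC50 from dose-response curves normalized to vehicle.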

Jurkat [14] = assay: Cytotoxicity against human Jurkat cells assessed as cell viability after 24 hrs by MTT assay; details: read-out: LC50 (the source's name); outline: as §4
HeLa [15] = assay: Cytotoxicity against human HeLa cells assessed as cell viability after 24 hrs by MTT assay; details: read-out: LC50 (the source's name); outline: as §3
PC-3 [16] = assay: Cytotoxicity against human PC3 cells assessed as cell viability after 24 hrs by MTT assay; details: PC-3, 24 h, read-out: LC50 (the source's name); outline: as §3
SK-N-MC [17] = assay: Cytotoxicity against human SK-N-MC cells assessed as cell viability after 24 hrs by MTT assay; details: read-out: LC50 (the source's name); outline: as §3
SJSA-1 [18] = assay: Cytotoxicity against human SJSA1 cells assessed as cell viability after 24 hrs by MTT assay; details: SJSA-1, 24 h, read-out: LC50 (the source's name); outline: as §3

Row | Compound | viability at 2 µM (Jurkat [1]) | viability at 10 µM (A549) | viability at 10 µM (SK-N-MC [2]) | viability at 10 µM (PC-3 [3]) | viability at 10 µM (Jurkat [4]) | viability at 10 µM (MDA-MB-231 [5]) | viability at 10 µM (JeKo-1 [6]) | viability at 10 µM (SJSA-1 [7]) | viability at 10 µM (HeLa [8]) | viability at 2 µM (JeKo-1 [9]) | viability at 10 µM (HCT-116 [10]) | viability at 10 µM (SK-MEL-2) | CC50 (HCT-116 [11]) | CC50 (MDA-MB-231 [12]) | CC50 (JeKo-1 [13]) | CC50 (Jurkat [14]) | CC50 (HeLa [15]) | CC50 (PC-3 [16]) | CC50 (SK-N-MC [17]) | CC50 (SJSA-1 [18])
1 | C=C1C(=O)O[C@@H]2[C@H]3O[C@]3(C)CC/C=C(/COC(=O)Nc3ccccc3)CC[C@@H]12 | 89.2% | 60.3% | 102% | 85.3% | 0% | 97.1% | 16.6% | 100% | 74.2% | 100% | 45.9% | 80.5% |  |  |  |  |  |  |  | 
2 | C=C1C(=O)O[C@@H]2[C@H]3O[C@]3(C)CC/C=C(/COC(=O)Nc3cccc4ccccc34)CC[C@@H]12 | 96% | 84.5% | 104% | 81.9% | 89% | 100% | 16.8% | 98.3% | 75% | 102% | 100% | 73.6% |  |  |  |  |  |  |  | 
3 | C=C1C(=O)O[C@@H]2[C@H]3O[C@]3(C)CC/C=C(/C)[C@@H](OC(=O)c3cc(-c4ccc(Cl)cc4)on3)C[C@@H]12 | 95.7% | 98.4% | 70.7% | 71.7% | 0% | 84.7% | -2.7% | 92.7% | 63.5% | 96.9% | 14.2% | 85.8% | 8.3 µM |  |  |  |  |  |  | 
4 | C=C1C(=O)O[C@@H]2[C@H]3O[C@]3(C)CC/C=C(/COC(=O)c3coc(-c4ccc(Br)cc4)c3)CC[C@@H]12 | 89% | 74.8% | 66.1% | 65.9% | 0% | 91% | 7.4% | 47.7% | 57.6% | 100% | 11.8% | 78.8% | 11.8 µM |  |  |  |  |  |  | 
5 | C=C1C(=O)O[C@@H]2[C@H]3O[C@]3(C)CC/C=C(/C)[C@@H](OC(=O)Nc3cccc4ccccc34)C[C@@H]12 | 93.3% | 95.8% | 96.8% | 83.4% | 84% | 100% | 75.7% | 100% | 88.8% | 97.6% | 100% | 98.7% |  |  |  |  |  |  |  | 
6 | C=C1C(=O)O[C@@H]2[C@H]3O[C@]3(C)CC/C=C(/C)[C@@H](OC(=O)Nc3ccccc3)C[C@@H]12 | 89.8% | 84.5% | 91.9% | 88.4% | 2.9% | 100% | 2.6% | 96.6% | 69% | 92.2% | 55.3% | 69.4% |  |  |  |  |  |  |  | 
7 | C=C1C(=O)O[C@@H]2[C@H]3O[C@]3(C)CC/C=C(/C)[C@@H](OC(=O)Nc3cc(C(F)(F)F)cc(C(F)(F)F)c3)C[C@@H]12 | 68.9% | 54.3% | 18.5% | 38.7% | 0% | 16.7% | -1% | 68.2% | 20.2% | 76.4% | 10.8% | 57% | 7.9 µM | 7.2 µM | 3.5 µM | 2.8 µM |  |  |  | 
8 | C=C1C(=O)O[C@@H]2[C@H]3O[C@]3(C)CC/C=C(/COC(=O)Nc3ccc([N+](=O)[O-])cc3)CC[C@@H]12 | 79% | 60% | 23.3% | 17.7% | 0% | 41.3% | -0.1% | 44.5% | 5.4% | 80% | 1.6% | 40.4% | 7.8 µM |  |  |  | 1.7 µM | 5.7 µM |  | 
9 | C=C1C(=O)O[C@@H]2[C@H]3O[C@]3(C)CC/C=C(/COC(=O)c3ccc(C(F)(F)F)cc3C(F)(F)F)CC[C@@H]12 | 89% | 45.1% | 18.7% | 4% | 0% | 20.7% | -2.2% | 17.8% | 11.3% | 80.9% | 15.1% | 62% | 8.2 µM |  |  |  | 2.9 µM | 6.7 µM | 5.6 µM | 7.7 µM
10 | C=C1C(=O)O[C@@H]2[C@H]3O[C@]3(C)CC/C=C(/COC(=O)Nc3ccc(F)cc3F)CC[C@@H]12 | 86.2% | 70.6% | 95.6% | 89.8% | 0% | 88.5% | -2.1% | 100% | 89.7% | 78.3% | 33.2% | 84.5% |  |  | 6.7 µM |  |  |  |  | 
11 | C=C1C(=O)O[C@@H]2[C@H]3O[C@]3(C)CC/C=C(/C)[C@@H](OC(=O)c3ccc(C(F)(F)F)cc3C(F)(F)F)C[C@@H]12 | 83.2% | 33.7% | 11.5% | 6.4% | 0% | 19.2% | 5.7% | 26.5% | 10.7% | 105% | 20.8% | 61.4% |  | 5.7 µM |  |  | 2.1 µM | 5.3 µM | 5.7 µM | 
12 | C=C1C(=O)O[C@@H]2[C@H]3O[C@]3(C)CC/C=C(/C)[C@@H](OC(=O)Nc3ccc([N+](=O)[O-])cc3)C[C@@H]12 | 78.9% | 83.3% | 92.4% | 94.1% | 0.2% | 98.6% | 0% | 100% | 78% | 84.1% | 38% | 75.2% |  |  |  |  |  |  |  | 
13 | C=C1C(=O)O[C@@H]2[C@H]3O[C@]3(C)CC/C=C(/C)[C@@H](OC(=O)Nc3ccc(F)cc3F)C[C@@H]12 | 85.8% | 68.9% | 91.3% | 82.8% | 0% | 96.4% | -2.6% | 100% | 76.3% | 80.4% | 17.6% | 85.8% | 11.8 µM |  |  |  |  |  |  | 

— ChEMBL document CHEMBL4219033, “Anticancer activity profiling of parthenolide analogs generated via P450-mediated chemoenzymatic synthesis” (2018)
